ChEMBL document CHEMBL4689842, “EUbOPEN Chemogenomics Library wave 1” (2021)
“And” between values parts separate entries of the source, which are not always exact repeats. Identical values can stand only once.

System: HEK-293T
Experiment: Multiplex assay against HEK293T;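 for Population Tubulin-Different-Phenotype (%): share of the cells with healthy nuclei that show this phenotype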
Format: toxicity, cell-based
Details: human, 10 µM, compound concentration 10 uM
Summary of the method: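 Cells stained live at seeding with Hoechst33342, BioTracker Green Microtubule Cytoskeleton Dye, MitoTracker Red and Annexin V Alexa Fluor 680 were imaged on a CQ1 microscope at 37°C and 5% CO2 after compound addition. Their classification by CellPathfinder machine-learning gating ran from Hoechst high-intensity objects versus normal cells, to healthy, pyknosed or fragmented nuclei among normal cells, to mitotic or apoptotic among pyknosed cells. Tubulin, mitochondrial-mass and membrane-permeability phenotypes are per cents of healthy-nucleus cells.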

## CCOCCn1cc(C(=O)Nc2ccc(-n3nc(-c4cccnc4)cc3C(F)(F)F)cn2)ccc1=O [BI 1935]
12 h, replicate 1
  Population Fragmented Nuclei (%): 15% and 16% and 10%
  Population Healthy Nuclei (%): 27% and 50% and 70%
  Population Hoechst High Intensity Objects (%): 20% and 15% and 10%
  Population Membrane Permeable-Phenotype (%): 6%
  Population Mitotic Cells (%): 30% and 78% and 83%
  Population Normal (%): 80% and 84% and 89%
  Total Cell Count: 285 and 667 and 651
12 h, replicate 2
  Population Fragmented Nuclei (%): 3% and 7%
  Population Healthy Nuclei (%): 29% and 84% and 87%
  Population Membrane Permeable-Phenotype (%): 3% and 10% and 2%
  Population Mitotic Cells (%): 71% and 84% and 95%
  Population Normal (%): 91% and 96% and 97%
24 h, replicate 1
  Population Fragmented Nuclei (%): 20% and 16% and 10%
  Population Healthy Nuclei (%): 33% and 62% and 81%
  Population Hoechst High Intensity Objects (%): 18% and 14%
  Population Mitotic Cells (%): 29% and 75% and 80%
  Population Normal (%): 81% and 85%
  Total Cell Count: 309 and 632 and 787
24 h, replicate 2
  Population Healthy Nuclei (%): 43% and 88% and 71%
  Population Hoechst High Intensity Objects (%): 2% and 4%
  Population Mitotic Cells (%): 53% and 88% and 98%
  Population Normal (%): 97% and 95%
48 h, replicate 1
  Population Apoptotic (%): 59%
  Population Fragmented Nuclei (%): 22%
  Population Healthy Nuclei (%): 33%
  Population Hoechst High Intensity Objects (%): 17%
  Population Membrane Permeable-Phenotype (%): 2%
  Population Mitochondria Different-Phenotype (%): 89%
  Population Mitotic Cells (%): 40%
  Population Normal (%): 82%
  Population Pyknosed Nuclei (%): 44%
  Population Tubulin-Different-Phenotype (%): 93%
  Total Cell Count: 341
48 h, replicate 2
  Population Apoptotic (%): 33%
  Population Fragmented Nuclei (%): 4%
  Population Healthy Nuclei (%): 61%
  Population Hoechst High Intensity Objects (%): 4%
  Population Membrane Permeable-Phenotype (%): 6%
  Population Mitochondria Different-Phenotype (%): 55%
  Population Mitotic Cells (%): 66%
  Population Normal (%): 95%
  Population Pyknosed Nuclei (%): 33%
  Population Tubulin-Different-Phenotype (%): 79%
  Total Cell Count: 283
